From paper PMC9623456 (RSC Advances, 2022)
Values after ≈ are worked out from the molar mass of the structure shown.

Key:
[1] = test system: mouse embryo cell lines 3T3-L1; assay: MTT assay; format: cell-based; details: for IC50: Mus musculus, 3T3-L1, read-out: 3T3-L1 IC50
Outline: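 MTT metabolic-activity assay in mouse embryo 3T3-L1 cells exposed to a range of test-compound concentrations. Percent viability was calculated by formula and plotted against concentration in μg ml−1. IC50 was taken from the dose–response curve as the concentration giving 50% growth suppression.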

3T3-L1 cells = assay: Scratch wound assay; format: cell-based, mouse; details: 3T3-L1, 24 hours
Outline: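 Scratch assay: 3T3-L1 cells were grown to confluence, then wounded with a pipette tip and treated with test compounds. Wound width was measured at the time of scratching and again after 24 h.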

[2] = biological target: HIF-1α prolyl hydroxylase-2 (PHD2); details: PHD2 inhibition; cited from earlier work
[3] = Phase 2 trial; cited from earlier work
mice = assay: Acute oral toxicity study; format: in vivo
Outline: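 OECD 420 fixed-dose procedure in mice. Animals were dosed orally in stepwise groups at fixed doses of 5, 50, 300 and 2000 mg kg−1. Further groups received higher or lower fixed doses depending on the presence or absence of toxicity or death. Read-outs were clinical signs of toxicity and mortality.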

diabetic rats = assay: Full thickness excision wound model in STZ-nicotinamide diabetic rats; format: in vivo, Wistar male albino rats

## c1ccc(-c2cc(-c3ccccc3)n(CN(c3ccccc3)c3ccccc3)n2)cc1 [CDPA, N-[(3,5-diphenylpyrazol-1-yl)methyl] -N-phenylaniline]
[1]
  IC50: 132 µg/mL (≈ 328 µM)

## c1ccc(-c2cc(-c3ccccc3)n(Cn3cccn3)n2)cc1 [CP, 3,5-Diphenyl-1-(pyrazole-1-ylmethyl) pyrazole]
[1]
  IC50: 111 µg/mL (≈ 371 µM)
3T3-L1 cells
  Activity compared to the positive control hyaluronic acid: comparable activity

## O=C(O)CNC(=O)c1nc(Cl)c2ccccc2c1O [FG-2216]
[2]
  IC50: 3.9 µM
[3]
  Fatal outcome: one patient died of hepatic necrosis
  Liver enzyme test results: aberrant liver enzyme test results

## c1ccc(-c2cc(-c3ccccc3)n(Cn3ccnc3)n2)cc1 [CI, 1-(Imidazol-1-ylmethyl) −3,5-diphenylpyrazole]
mice; oral, 2000 mg kg^−1
  Acute oral toxicity outcome: died
mice; oral, 5, 50, and 300 mg kg^−1
  Acute oral toxicity outcome: no adverse effects or fatality
[1]
  IC50: 107 µg/mL (≈ 355 µM)
Diabetic rats; High dose 150 mg kg^−1, oral, Day 3
  Wound contraction (%): 24.5 ± 0.48 %
Diabetic rats; High dose 150 mg kg^−1, oral, Day 7
  Wound contraction (%): 31.25 ± 0.39 %
Diabetic rats; High dose 150 mg kg^−1, oral, Day 11
  Wound contraction (%): 64.00 ± 0.44 %
Diabetic rats; Low dose 75 mg kg^−1, oral, Day 3
  Wound contraction (%): 18.25 ± 0.55 %
Diabetic rats; Low dose 75 mg kg^−1, oral, Day 7
  Wound contraction (%): 24.50 ± 0.30 %
Diabetic rats; Low dose 75 mg kg^−1, oral, Day 11
  Wound contraction (%): 41.5 ± 0.43 %
Diabetic rats; Low dose 75 mg kg^−1, oral, Day 15
  Wound contraction (%): 55.77 ± 0.42 %
Diabetic rats; oral, diabetic rats
  Wound healing in rats: improved wound healing
3T3-L1 cells
  Activity compared to the positive control hyaluronic acid: comparable activity

## Hyaluronic acid [reference compound]
[1]; MTT assay, 3T3-L1
  3T3-L1 IC50: 112.59 µg/mL
